Screening data from PubChem.
APOBEC3G inh = APOBEC3G (human) deaminase inhibition; recombinant A3G, ssDNA deamination FAM/TAMRA fluorescence; inhibition, % at 20 µM; AID 493012; Q9HC16; 0.28% of 330,000 active;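 active = inhibition of at least 40% at 20 µM, with no more than 30% in the related APOBEC3A deaminase screen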
AHR activator = activates the human aryl hydrocarbon receptor | P35869 | AHR-responsive luciferase reporter cells, luminescence | activation, % at 5 µM | 2.5% of 320,000 active | AID 2796; in the data active = activation above about 47%
Target sequence (P35869 whole entry, looked up): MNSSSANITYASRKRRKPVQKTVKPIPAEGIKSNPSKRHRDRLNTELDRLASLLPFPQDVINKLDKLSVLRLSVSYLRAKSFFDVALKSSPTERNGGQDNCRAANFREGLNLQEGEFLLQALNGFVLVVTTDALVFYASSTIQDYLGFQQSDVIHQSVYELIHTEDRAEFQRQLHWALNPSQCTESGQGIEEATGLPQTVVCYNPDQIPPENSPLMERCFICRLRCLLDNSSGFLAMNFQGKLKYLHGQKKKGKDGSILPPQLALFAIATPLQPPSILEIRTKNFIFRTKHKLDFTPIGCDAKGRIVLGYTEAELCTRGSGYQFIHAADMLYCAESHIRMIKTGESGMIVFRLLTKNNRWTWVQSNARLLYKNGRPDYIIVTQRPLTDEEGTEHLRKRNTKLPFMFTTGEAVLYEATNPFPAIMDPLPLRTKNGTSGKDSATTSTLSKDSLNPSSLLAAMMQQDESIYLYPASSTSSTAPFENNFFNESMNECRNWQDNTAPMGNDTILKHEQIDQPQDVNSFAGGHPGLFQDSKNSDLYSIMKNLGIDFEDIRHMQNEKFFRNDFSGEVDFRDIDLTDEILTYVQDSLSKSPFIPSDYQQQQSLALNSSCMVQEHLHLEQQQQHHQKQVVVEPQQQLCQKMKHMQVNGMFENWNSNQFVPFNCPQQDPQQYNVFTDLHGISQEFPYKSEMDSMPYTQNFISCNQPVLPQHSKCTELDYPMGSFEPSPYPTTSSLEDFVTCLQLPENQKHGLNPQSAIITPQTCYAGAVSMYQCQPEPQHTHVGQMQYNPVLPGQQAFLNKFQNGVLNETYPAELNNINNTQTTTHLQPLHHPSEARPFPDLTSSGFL
A3A deaminase = blocks human APOBEC3A ssDNA deamination. P31941. recombinant A3A, FAM/TAMRA ssDNA deamination fluorescence. inhibition, % at 20 µM. 0.41% of 330,000 active. AID 493011;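 active = at least 40% inhibition at 20 µM here, with at most 30% in a related deaminase screen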
Arr AP2 block = inhibitors of human beta-arrestin and AP2 interaction. FITC-arrestin peptide / GST-AP2 beads, flow cytometry; AP2 beta2 appendage carries R879A mutation. inhibition, % at 10 µM. 0.31% of 340,000 active. AID 504490;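 active = inhibition above a set limit, near 3 SD of compounds lacking own fluorescence, cut at about 54% in these data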
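system = GST-tagged AP2 beta2-adaptin appendage (R879A) on 4 µm glutathione beads | reagent = FITC-labelled arrestin peptide probe, 50 nM final | schedule = compound with beads 12 min RT, then probe 1 h RT | signal = HyperCyt-sampled flow cytometry, FL1 channel, ex 488/em 535 nm | read-out = percent response from loss of bead-bound FITC fluorescence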
UCH37 inh = blocks the human deubiquitinase UCH37; Q9Y5K5; purified proteasome/UCH37, Ub-AMC cleavage fluorescence; inhibition, % (test concentration not listed); 0.33% of 330,000 active;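 active = mean inhibition over replicate wells above about 20%, limit read from the data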
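Material: human UCH37 enzyme supplied as purified proteasome complex / Amount: 0.15 nM proteasome as dispensed / Buffer or medium: pH 7.4 Tris-HCl (50 mM) with ovalbumin, ATP-MgCl2, DTT / Times: preincubation 30 min, reaction 25 min, room temperature / Technique: AMC fluorescence from Ub-AMC cleavage, excitation 355 nm, emission 460 nm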
PolyA inh = yeast polyadenylation inhibition. S. cerevisiae SKY197-pL101 polyadenylation reporter, beta-gal luminescence; efflux-impaired pdr1/pdr3 knockout yeast; score 100 = 6 SD above DMSO. AID 1875. activity score, % at 12 µM. 0.02% of 300,000 active;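 active = lowest replicate activity score at least 50, where 100 means six control SD above control mean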;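 note: yeast exposed to compound for 9 h at 30 °C; higher score means more reporter readthrough which indicates perturbed polyadenylation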
Hits are given with their value; - = inactive; . = no result shown. The list is not random: actives were taken first. Their share in the collection is about 3.4%.

SMILES | APOBEC3G inh | AHR activator | A3A deaminase | Arr AP2 block | UCH37 inh | PolyA inh
CC(=NNC(=O)CCn1nnc2ccccc21)c1cccs1 | . | . | . | . | - | .
COc1ccc(Cl)cc1NC(=O)COC(=O)C1CC1 | - | - | - | - | - | .
O=C(Nc1ccc2c(c1)OCCO2)c1cccs1 | - | - | - | - | - | -
CC12CCC(=O)N1C(C(=O)Nc1nc3ccc(S(C)(=O)=O)cc3s1)CS2 (configuration not stated) | - | - | - | - | - | -
CC(=O)c1c(C)[nH]c(C(=O)Nc2ccc(F)c(F)c2F)c1C | - | 62 | - | - | - | -
C/C=C/c1ccc(OCC(=O)Nc2cc(OC)c(OC)c(OC)c2)c(OC)c1 | - | - | - | - | - | -
Cc1cccc(N2CC(C(=O)NCCC3=CCCCC3)CC2=O)c1C (configuration not stated) | - | - | - | - | 22.9 | -
CC(C)[C@H](N)C(=O)NCC1CCC(C(=O)N[C@@H](Cc2ccccc2)C(=O)O)CC1 (some centres not stated) | . | . | . | . | - | .
O=C(N/N=C/c1cccnc1)c1cccc(NC(=O)c2cccc(Br)c2)c1 | - | 76 | - | - | . | -
Cc1ccc(C(=O)c2ccc(C)cc2)cc1 | - | - | - | - | - | -
Cc1ccc2nc(-c3ccc(SCC(=O)N4CCc5ccccc54)nc3)[nH]c2c1 | - | 59 | - | - | - | -
CC(C)c1c(C(=O)NN=Cc2ccc(OCc3ccccc3)cc2)nnn1-c1nonc1N | . | . | . | . | - | .
Cc1ccc(Cn2ccc(=O)c(OCc3c(Cl)cccc3Cl)c2C)cc1 | - | - | - | - | 25 | -
Cc1ccc(C=NNC(=O)Cn2nc(C)c([N+](=O)[O-])c2C)o1 | . | . | . | . | - | .
COc1cc([N+](=O)[O-])cc(/C=C2/SC(=S)N(Cc3ccccc3)C2=O)c1O | . | - | . | - | 21 | -
COc1c2c(nc3occc13)C(CC=C(C)C)(OC)C(O)CC2 (configuration not stated) | - | 65 | - | - | - | -
Oc1cccc(Nc2nc(O)c(/C=C3\C=Nc4ccccc43)s2)c1 | - | - | - | - | - | .
CC(C)C/C=C1\CCc2c([nH]c3ccccc23)C1=O | - | 64 | - | - | - | -
CCOC(=O)c1[nH]cnc1N=Nc1c(O)ccc2ccccc12 | . | - | . | - | - | -
O=C(Nc1ccc(F)c(Cl)c1)c1ccc2c(=O)n3c(nc2c1)CCCCC3 | - | - | - | - | - | -
NNC(=O)c1ccc(COc2ccc3c(c2)CCC3)o1 | - | 59 | - | - | - | -
CCOc1ccc(C=NNc2ccccn2)cc1 | . | . | . | . | - | .
COCC(=O)Nc1nc(-c2ccccc2)ns1 | - | 47 | - | - | - | -
Cc1cc(=O)c2ccccc2n1Cc1ccccc1 | - | 57 | - | - | - | -
O=C(NN=Cc1cccc2ccccc12)C(=O)N1CCCC1 | . | . | . | . | - | .
SMILES | APOBEC3G inh | AHR activator | A3A deaminase | Arr AP2 block | UCH37 inh | PolyA inh
Cc1ccc(C(=O)N(CC(C)C)c2nc3ccccc3s2)o1 | - | 72 | - | - | - | -
CC(=NOC(=O)c1ccc(Cl)cc1Cl)c1oc(C)nc1C | . | . | . | . | - | .
Cc1cc(C)cc(C(=O)NN=Cc2ccoc2)c1 | . | . | . | . | - | .
CCOC(=O)C1=C(Cc2ccc(C)cc2)C(=O)c2ccccc2C1=O | - | - | - | . | . | -
Cc1cc(C=NNC(=O)c2nn(C)cc2Cl)c(C)n1-c1cccc(Br)c1 | . | . | . | . | - | .
Cn1c(=O)[nH]c(=O)c2c1nc(Br)n2CC=NNC(N)=S | . | . | . | . | - | .
CCOC(=O)Nc1nnc(-c2ccc(OC)cc2)s1 | - | - | - | - | - | -
COc1ccc(S(=O)(=O)Nc2cc3c4c(oc3c3ccccc23)CCCC4=O)cc1 | - | 47.7 | - | - | - | -
COc1ccccc1-c1cc(-c2ccc(O)cc2)nc(N)c1C#N | - | 62.1 | - | - | - | -
CC1=NN(C(N)=S)C(=O)C1N=Nc1ccc(S(N)(=O)=O)cc1 (configuration not stated) | - | - | - | - | - | -
CC(=NNc1nc(C(C)(C)C)cs1)c1ccccc1 | . | . | . | . | - | .
COc1ccc(/C=N/Nc2cc(N3CCCC3)nc(N3CCCC3)n2)cc1 | - | 68.3 | - | - | . | -
Cn1c(SCC(=O)Nc2ccc(F)cc2F)nnc1-c1cccnc1 | - | 48 | - | - | - | -
Cc1ccccc1OCCSc1nnc(-c2cccnc2)n1N | - | 54 | - | - | - | -
COc1ccc(OC)c(NC(=O)c2cccc3c2C(=O)N(C2CCCCC2)C3)c1 | - | - | - | - | - | -
Cc1cc(OCCCCCn2ccnc2)cc(C)c1Cl | - | 55 | - | - | - | -
O=C(NN=Cc1ccc2cccnc2c1)c1ccco1 | . | . | . | . | - | .
Cn1c(N)c(C(=O)Nc2ccccc2)c(=O)[nH]c1=O | - | - | - | . | - | -
O=C(/C=C/c1ccc(Br)cc1)c1ccc(NC(=O)c2ccco2)cc1 | - | 48 | - | - | - | -
O=C(Nc1nc2c(F)cccc2s1)C1CC1 | - | 48 | - | - | - | -
Cc1cc(/C=C(\C#N)C(=O)O)c(C)n1C1CC1 | - | - | - | - | 20.7 | -
CC(=NNC(=O)c1nnn(-c2nonc2N)c1COc1ccccc1)c1ccc(O)cc1 | . | . | . | . | - | .
Cc1ccc(Nc2nc(-c3sc(C)nc3C)cs2)cc1 | - | 61.5 | - | - | - | -
O=c1c2ccccc2nc(SCCN2CCOCC2)n1CCc1ccccc1 | - | 52 | - | - | - | -
Cc1ccccc1NC(=O)CCC(=O)NN=Cc1ccncc1 | . | . | . | . | - | .
SMILES | APOBEC3G inh | AHR activator | A3A deaminase | Arr AP2 block | UCH37 inh | PolyA inh
O=C(NC(=S)NNC(=O)c1cccs1)c1ccccc1 | - | 52 | - | - | - | -
CC(=NN1CCN(C)CC1)c1ccc(OC(F)F)cc1 | . | . | . | . | - | .
COc1cc(C#Cc2c(-c3cncn3C)n(C)c3ccc(-c4cnc(OC)nc4)cc23)cc(OC)c1 | - | 51.1 | - | - | - | .
CC(C)COc1ccc(-c2nn(-c3ccccc3)cc2/C=C2/SC(=S)N(CC(=O)O)C2=O)cc1 | - | - | - | - | 21.9 | -
Oc1[nH]c2ccccc2c1/C=N/c1nccs1 | - | 53 | - | - | . | -
CC1=NN(C(N)=S)C(=O)C1N=Nc1ccccc1O (configuration not stated) | - | 47 | - | - | - | -
O=C(COc1cccc2cccnc12)NN=C1SCC(=O)N1Cc1ccco1 | . | . | . | . | - | .
Cc1nn2c(N)c(-c3ccccc3)cnc2c1-c1ccc(Cl)cc1 | - | 64 | - | - | - | -
CC(=NNc1nc2ccccc2[nH]1)c1ccc2c(c1)OCCO2 | . | . | . | . | - | .
CNC(=S)NN=Cc1cc(Br)cc(Br)c1O | . | . | . | . | - | .
Cc1c(/C=N/NC(=O)C(NC(=O)c2ccc3c(c2)OCO3)C(C)C)c2ccccc2n1C (configuration not stated) | - | 51 | - | - | . | -
O=C(Nc1cc([N+](=O)[O-])ccc1C(=O)Nc1cccnc1)c1ccccc1 | - | 66 | - | - | - | -
CCOC(=O)Cc1cc(=O)n2[nH]c(-c3ccccc3)cc2n1 | - | - | - | - | - | -
